Source: the EternaBench riboswitch data

System: MS2 coat protein
Test: apparent Kd, MS2 coat protein; higher = weaker binding; RNA-MaP array
Procedure, shortened: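 On an Illumina sequencing chip, sequenced DNA templates served for transcription of the designed RNAs, which were then bound at room temperature by fluorescently labeled MS2 coat protein at 1.5 nM to 3 μM, with or without input ligand. Apparent Kd is the median of the fits to each cluster's binding curve. Only designs measured on at least 10 clusters were kept.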

[1] = designed as: ON switch for tryptophan, no ligand
[2] = ligand present: tryptophan, designed as: ON switch for tryptophan
[3] = designed as: ON switch for flavin mononucleotide, no ligand
[4] = ligand present: flavin mononucleotide, designed as: ON switch for flavin mononucleotide
[5] = designed as: OFF switch for flavin mononucleotide, no ligand
[6] = ligand present: flavin mononucleotide, designed as: OFF switch for flavin mononucleotide
[7] = designed as: OFF switch for theophylline, no ligand
[8] = ligand present: theophylline, designed as: OFF switch for theophylline

Sequence	apparent Kd [3]	apparent Kd [4]	apparent Kd [5]	apparent Kd [6]	also measured
UGUCCGUGAUCGGCCGCCACUCAACAAACCUGUGGAAACUGACAUGAGGAUCACCCAUGUUCUUGGAGGACCGGGAUUGCUUCGA					apparent Kd [1]: 14.6 nM; apparent Kd [2]: 17.3 nM
AUGUAACGUGAGAAGGUGUUGAAAUAAGUUCCAUAAAUCUUACAUGAGGAUCACCCAUGUUUAUACAAGGAUAUCAUUAAUUAU	16.8 nM	12.9 nM			
GGUUUGAACAAGAAGGUGAGUCACGAGACCCUGGGAUCUCGGGACAUGAGGAUCACCCAUGUCGUCAAGGAUAUUGUGGUGUUU	769 nM	191 nM			
CCGUUUCGGACAAGCAACACAUGAGGAUCACCCAUGUCAAUCUAGGAUAUCAUAAGGAUAUAACGUGAGAAGGAGAGCGACAGG			33.2 nM	24.4 nM	
AACAUGAGGAUCACCCAUGUUCUGCAAUAAAGUGUAUCAUAUAAGGAUAUCAGACUAAUACGAACUGAGAAGGUAUUCCUACAC	5.3 nM	4.39 nM			
UAUUUGGCGCUAGGAUAUAAAGGAACUAUUUAAUUAGAAGGAGCACGGGAACCUGAGGUACAUGAGGAUCACCCAUGUCUGAUA	17.6 nM	19.1 nM			
ACUGUCUUUGAUGAUAUGUAUGGGUCAUUGCGAGGACCGGUACGGCCGCCACUCGGUCCGCCACAUGAGGAUCACCCAUGUCUAU					apparent Kd (designed as: OFF switch for tryptophan, no ligand): 94.5 nM; apparent Kd (ligand present: tryptophan, designed as: OFF switch for tryptophan): 195 nM
GGCAAGUGAUAGAAGGGAUACAUGAGGAUCACCCAUGUAAGGGCGAAGCCUACCCUCCUUAAAGAUCAGGAUAUAUUGCAGACG			20.3 nM	19.6 nM	
ACCAGGUCAGGAUAUAGUUGGCAUUUGGCUGUGCCUCACUACUAGAAGGGACAUGAGGAUCACCCAUGUUGGGC			28.6 nM	50.5 nM	
AAACAUGAGGAUCACCCAUGUCGUCCAAUGUAGGCCUAUUGCGAGGAUAUCAUGUCCCAACUACGUGAGAAGGCGCGACUACCA			15.2 nM	12.5 nM	
AAUUCAAGGGUUAGGAUAUUCAAUAUAAAAUACUAGAAGAAGGAACAUGAGGAUCACCCAUGUUAUAGUGAUCU			27.1 nM	32.1 nM	
CUGAGCCUGUGUGUACAUGAGGAUCACCCAUGUUCGAUAGGGUAGGAUAUCGCAGUUUCUUGAGCCGAGAAGGACCCUAAUGGA			16.5 nM	30.1 nM	
AUCGAUUUUAUAGGAUAUCGCACAUGAGGAUCACCCAUGUGCCCGACAGACUUAAAGCUCAAUCGCGAGAAGGAUAGAACAGGG			8.63 nM	8.02 nM	
AGUCCCAGGGAGAAGGACAUGAUCACAUGAGGAUCACCCAUGUGAGCCAUUUUAUGUAGGGACGUGUAGGAUAUCCGGACAUGG			6.27 nM	6.11 nM	
GGGAAACAUGAGGAUCACCCAUGUAAGGAUAUAGAAGAUUCAACAUUCAAGAAUGAGACUAGAAGGUACAGAUC			20.2 nM	17.9 nM	
UCAUGGUCUGGAGAGAGAAUUACAUGAGGAUCACCCAUGUGCAGAAGGAGUUAUCGCACAACAAACUAGGAUAUGCCAAGAAUU	98.1 nM	152 nM			
CUCACUAAGCUUUAGGAUAUAGACACUGGCACAUGAGGAUCACCCAUGUUCAACAAGGCGGAUAACUAGAAGGAAAGUAACCUUUU	11.9 nM	9.64 nM			
UCGGUUCGUGUAGGAUAUACUCGCAAACAGGCAAAAUGCCUACAUGAGGAUCACCCAUGUUAGUGGUAGAAGGACACCUCAACA	479 nM	115 nM			
AGGGACAUGAGGAUCACCCAUGUUGAAACUCGAGGACCGGUACGGCCGCCACUCGUAUAAUCGAUGUCCAUUUGGGAUUCCGGCU					apparent Kd [1]: 25.3 nM; apparent Kd [2]: 24.2 nM
CCUCACGGACUCUCCACAUGAGGAUCACCCAUGUAAGCCGCGAAGGAUAUGAACGUCUCUCCGGGUCAGAAGGUCGCCGGUCCU			8.78 nM	9.71 nM	
CAAGGGAAAGUCAGGAUAUGCACAACCGACCGUUUGCAGAAGGGACAUGAGGAUCACCCAUGUGUGGAACUGUU			9.02 nM	21.4 nM	
GUUAUAAUUACCAAGGAUAUCACAAGGCUUACAUGAGGAUCACCCAUGUUAAUACUCACAGACCGUGAGAAGGUGGCAAGAUCGAU	21.4 nM	16 nM			
UGAUUGAGCGGAGGAUAUCUUAAUGAGCACGUAAGAGAAGGCCGGUGGCUCCUAUAUGCAGCGCACAUGAGGAUCACCCAUGUC			170 nM	91.6 nM	
UUACAAAACCAGAAGGUCUAAAAGAUUAAAUGAGAAGGAUAUGGCUAAACAUGAGGAUCACCCAUGUAGAAAACGAUACGUGAU	37.8 nM	29.9 nM			
GAAACAUUAGAAGGAUAUGAUACGAACACCGGGUACAUGAGGAUCACCCAUGUUCAGAAAUAAUAUCAGAAGGUCAGCAACAAA	985 nM	418 nM			
ACGAAGUGAGGAUAUACAUGAGGAUCACCCAUGUGCCCAGGGUGUGAUUGUAAAGAACGUAGAAGGCACAAUAG			594 nM	132 nM	
CAAAUAGACCACGAUACCAGAACACAAGGAGUAAUAUCAAACAUGAGGAUCACCCAUGUCUUCCCUUGGCAGCGUAGCACGGAGU					apparent Kd [7]: 11.7 nM; apparent Kd [8]: 13.3 nM

Sequence	apparent Kd [3]	apparent Kd [4]	apparent Kd [5]	apparent Kd [6]	also measured
GAUCUGGCGGUGAGGAUAUAUAUCAAAUGCAAGGCAUAGAAGGCACAUGAGGAUCACCCAUGUCUGCACCAGGG			14 nM	15.6 nM	
GUUCCCAUAUCAGGAUAUAUUUCACAUGAGGAUCACCCAUGUUACCCGUGAAGUCGACUCUAUGUAUAGAAGGGAUGAUGGGCC			55.4 nM	43.7 nM	
AUUAACAUGAGGAUCACCCAUGUGGCCCACCGAGGACCGGUACGGCCGCCACUCGUCGGAAAGGCUAAAUUUAUGAAGUCCAAAA					apparent Kd [1]: 18.7 nM; apparent Kd [2]: 16.1 nM
UACAAACCGUUAGAUGGGACAUGAGGAUCACCCAUGUAUAACAGAAGGUCAAAUUGAAACAUUCAGAAGGAUAUGUCAUACAAA			85.3 nM	59.5 nM	
UGUAUGUUAGGAUAUAGUGUGACACUGUAAUUGCUCGGCACCUAGAAGGAACAUGAGGAUCACCCAUGUGGUGG			337 nM	244 nM	
CCUAACUGAGGAUAUGACAACUGGCACAUGAGGAUCACCCAUGUAGACUCAUUCGAGUUAUCAGAAGGCAGAAUAU			10.7 nM	18.8 nM	
UCUCUCGAUGUGCAUUGACAUGAGGAUCACCCAUGUACUGCCUAGGAUAUAACUGGCCCGAUCAGUUAGAAGGAGGGAGAAUAG			6.67 nM	6.51 nM	
CCCGACGAGCCUGAGAUUAAGUAAGCGGAUACCAGAGAUAGGUAGCUCCCUUGGCAGCCGUGGACAUGAGGAUCACCCAUGUCAC					apparent Kd [7]: 11.1 nM; apparent Kd [8]: 11.2 nM
UGUAACGAAGGAUAUACAAGAAGACAAGUGCGGCAGUACGUACAUGAGGAUCACCCAUGUAGAAGGUCGAAGGC			7.03 nM	7.66 nM	
AUUAGCAAGUCAUAGGAUAUGAAGCCACUUACAUGAGGAUCACCCAUGUAAUUCCGGGUCCCGCCUCAGAAGGAUGACGUAAUAGG	17.1 nM	7.12 nM			
ACUAAUCAGCAACAUGAGGAUCACCCAUGUGGGCCGUCCGGCAGAAGGCCUACGCACUUAGACUAGGAGGAUAUGCAAGCAACU			15.7 nM	18.4 nM	
GUUUUUUAAGGAUAUUCUAUUUCUAACAUGAGGAUCACCCAUGUACCCUCGUGCUAGCGAGAAGAAGGUAACAAAC			546 nM	427 nM	
AUAAACCUAGGAUAUACCAGGACGAUUCAACAAGAAAACGAACAUGAGGAUCACCCAUGUAGAAGGAGGGAAAG			20.5 nM	25.3 nM	
UUAGAGAGAGGAUAUACAGAGUAUCAACUCGGCGGACAAGAACAUGAGGAUCACCCAUGUAGAAGGCUCUCAGA			18.6 nM	67.1 nM	
UAAACAUGAGGAUCACCCAUGUAUUGGAGUAACCGCAAGAGGAGAAGGACCGGAGUGAGAUUAUGGUAGGAUAUCCCAACUACA	17.6 nM	12.1 nM			
UUGGGACAUGAGGAUCACCCAUGUCAGGAUAUAUAUAAUCUGCGCGACGAGGGAUACAAUAGAAGGGACAACGG			18.2 nM	15.1 nM	
GCGGGAGCACAGAAGGCGGAACUAAAGCAAUUACCAAUAGUUAACAUGAGGAUCACCCAUGUGCCCGAGGAUAUGUCGAAAGUG	53.2 nM	10.6 nM			
GUCAACGAAGGAUAUACAGGGAUACCCGUCGAGUACGGAGCACAUGAGGAUCACCCAUGUAGAAGGUCGGUGUG			52 nM	142 nM	
CCUGAGGUUAUAGGAUAUAGGCUAGAGAGGUACGAUUCUUUAUGAACAUGAGGAUCACCCAUGUCCUAGAAGGAUACUUAGUAG	58.1 nM	112 nM			
GAAUAGGAUCAGAAGGAGCUCCAACGGUGACAUGAGGAUCACCCAUGUACUAAACUACAGAAAAGCUAGGAUAUGAAUAAUAGG	27.7 nM	25.4 nM			
GUGCGAAUGCAAGGAUAUGUCACAUAAACUGGAACAGAAGGUGCUGCUGAACAUGAGGAUCACCCAUGUACUUGACCGGCAACU	7.6 nM	6.81 nM			
GUCGAUUUUAAAUUGACAUGAGGAUCACCCAUGUCUUUAAUCAGAAGGCGGACAACAUUAUGUGCCGAGGAUAUGAUUGGAUCC	14.2 nM	11.3 nM			
CGAUGGGUAACAGGAUAUGAAUGGAAACCUCCAGUGUUGAGCACUUACAUGAGGAUCACCCAUGUUCAGAAGGGUUUGUGAUUG	38.9 nM	59.9 nM			
AGUUGUGGAAAGAAGGCGUGACGAGGUAAAUAUCCAACAUGAGGAUCACCCAUGUUUCUUGCCUACGAGGAUAUUUGUGCUAUC	14 nM	12.2 nM			
GUGAUCAUCCGAGGAUAUUUUUCAUAGGCAUAAGGGGACAUGAGGAUCACCCAUGUAAACACCAUAAAGAAGGCGGGGCAGACC			20 nM	15.3 nM	
AAAGAUAACAAAGGAUAUGGAAGAAAUUAUAGGCCAGAAGGAUGGAAAUUGACAAUCGUGACAUGAGGAUCACCCAUGUAAGAA	15.9 nM	13.2 nM			
UGGGAACAUGAGGAUCACCCAUGUGAGGAUAUCCACCGAUUUCACACGAUAGGCACAAGGAGAAGGCACACCUA			33.9 nM	36.2 nM	
